Laboratory results: ChEMBL document CHEMBL4513216, “Probing the Open Global Health Chemical Diversity Library for Multistage-Active Starting Points for Next-Generation Antimalarials” (ACS Infect Dis, 2020)

Assay: Toxicity liver stage against HepG2, at 10uM
Format: cell-based
Parameters: test concentration 10 uM, cell line HepG2-A16-CD81EGFP
Settings: human, HepG2-A16-CD81EGFP cells; read-out: INHIBITION
Summary of the method: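 Uninfected HepG2-A16-CD81EGFP cells, 3 × 10^3 per well, 1536-well, plated on prespotted compound at 10 μM final, parasite-free screening media added to match infected plates; puromycin 10 μM positive, DMSO 0.5% negative; run in parallel with 48 h PbLuc assay at 37 °C, 5% CO2; viability by CellTiter-Glo luminescence, normalized to controls.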

SMILES	cytotoxicity at 10 µM [%]
Cc1ccc(CC(=O)N2CCCC(c3nccs3)C2)cn1 (stereo unspecified)	-2.01
CCOc1ccc(Cc2c(O)nc(SC)n(-c3ccccc3)c2=O)cc1	4.04
O=C(O)c1ccc(=O)n(CC(c2ccc(Cl)cc2)N2CCCCCC2)c1 (stereo unspecified)	1.12
CC(C)N(C)C(=O)C1=NOC2(CCN(C(=O)c3ccnnc3)C2)C1 (stereo unspecified)	-119
Cc1nc(N2CCOCC2)nc2c1COCC21CCN(CC(C)C)C1 (stereo unspecified)	-128
Cc1ccc(NC2CCN(C(=O)CCc3c(C)noc3C)CC2)nn1	-11.4
C=C(C)CN1CCC(NC(=O)Nc2ccc(F)c(C(=O)NC)c2)CC1	5.58
CC1CC(=O)c2cc(C(=O)N3CCOCC3)c(=O)[nH]c2C1 (stereo unspecified)	-3.06
Cc1ccc(C(=O)N2CC[C@]3(C[C@@H](OCc4ccccn4)CO3)C2)nc1	-74.6
CC(C)c1nc(C2CCCN2C(=O)CN(C)Cc2ccccc2)no1 (stereo unspecified)	-4.86
N#Cc1ccc(N2CCC(c3nccn3Cc3cscn3)CC2)nc1	-7.01
CC(C)(C)N1CCN(C(=O)c2cccnc2-n2cncn2)CC1	4.22
O=C(COc1cccc(F)c1)N1C[C@@H](O)[C@H](N2CCOCC2)C1	6.02
CNC(=O)C(NC(=O)c1nccn2ccnc12)c1ccc(F)c(F)c1 (stereo unspecified)	-12.6
c1ccc(OCc2nc(CNCCn3cccn3)cs2)cc1	7.53
CSc1ccc(CN(CCO)Cc2nccn2C)cc1	4.98
CCN(CC)C[C@H]1CN2CC[C@H]1C[C@@H]2CNC(=O)Nc1ccsc1	-17.8
c1nc(CCC2CCCN2)cc(N2CCCOCC2)n1 (stereo unspecified)	3.91
CC(C)c1cc2c(s1)NC(c1ccccn1)NC2=O (stereo unspecified)	-0.378
Cc1nnc([C@@]23CCO[C@@H]2CCN(S(C)(=O)=O)C3)o1	9.16
CCc1cc(=O)[nH]c(-c2ccc(NCCC(C)O)nc2)n1 (stereo unspecified)	-127

SMILES	cytotoxicity at 10 µM [%]
CN(C)CC(=O)N1CCCC1c1cncc(Oc2ccc(F)cc2)n1 (stereo unspecified)	-10.9
Cc1cc(C)n(CC2CCCN2Cc2ccc(F)cc2C#N)n1 (stereo unspecified)	7.77
CCOCCC(=O)Nc1cccc(Oc2ccccn2)c1	8.32
Cc1ccc(CN2CCCC(c3nnc(CN4CCCCC4)n3C)C2)s1 (stereo unspecified)	-2.46
Cc1cccc(C)c1OCC(=O)N1CCOCC1c1ncon1 (stereo unspecified)	-17
Cc1cc(C)n(C2CCCN(C(=O)c3csc(C4CC4)n3)C2)n1 (stereo unspecified)	-2.51
O=C(O)C1CCCN1c1nc(-c2ccc(Cl)cc2)cc(C(F)(F)F)n1 (stereo unspecified)	30.1
COCC1CN(CC2CC2)Cc2nn(C)cc21 (stereo unspecified)	0.281
CN1CCN(C2CCN(CCOc3ccccc3)CC2)C1=O	-2.15
CC(C)Oc1ccc(CN2CCCC(N3CCOCC3)C2)cc1CO (stereo unspecified)	1.48
CC1CN(CC(=O)N2CCOCC2)CCN1Cc1nccn1C (stereo unspecified)	-15.6
CC(Nc1nccc(CCC(F)(F)F)n1)c1nc(-c2ccccn2)no1 (stereo unspecified)	-6.43
Cc1cc(C)c2nc(CN3C[C@H](CCO)[C@@H](N)C3)cc(O)c2c1	5.29
CCC[C@H]1CN(CCS(C)(=O)=O)C[C@@H]1NC(=O)c1ccccc1F	-5.88
O=C(NCCNS(=O)(=O)c1ccc(C(F)(F)F)cc1)c1ccoc1	-1.36
CCN1CCC(N2C[C@@H](C(=O)O)[C@H](c3cccc(OC)c3)C2)CC1	-2.85
Cc1ccc(NC2(C(=O)N3CCn4cncc4C3)CCCCC2)cc1C	8.47
Cc1nc(O)cc(CN2C[C@H](NS(=O)(=O)N(C)C)[C@@H](C3CC3)C2)n1	-5.01
CCC(C)N(C)S(=O)(=O)c1ccc(CCNC(C)=O)s1 (stereo unspecified)	-3.45
Cc1cnc(CN(C)C2CCN(Cc3ccc(Cl)s3)C2)o1 (stereo unspecified)	5.33
O=C(CC1CCc2ccccc21)NC1(C(=O)O)CCOCC1 (stereo unspecified)	-2.13

SMILES	cytotoxicity at 10 µM [%]
Cn1ncc2c(N3CCCN4CCC[C@H]4C3)nc(C(C)(C)C)nc21	-128
OCc1ccc(-c2nccn2CCC2=CCCCC2)o1	4.19
N#Cc1ccc(C2CC(=O)Nc3c(C(=O)O)nsc32)cc1 (stereo unspecified)	3.02
CN(C)C(=O)c1ccc(-c2cccc3c2CCNC3)cc1	-2.31
COc1ccc(C2CCCCCN2S(N)(=O)=O)cc1 (stereo unspecified)	8.87
CC(=O)N1CCC(c2cncc(N3CCC(O)C3)n2)CC1 (stereo unspecified)	5.57
Cc1nc(Cn2cnc3c(c(Br)nn3C)c2=O)cs1	8.84
CN(C)C(=O)CN1CCC2(CCN(C(=O)N(C)C)CC2)C1=O	0.611
Cc1ncc(CC(=O)N2CCCC(COc3ccccc3F)C2)c(=O)[nH]1 (stereo unspecified)	-151
COCCN1CC[C@]2(CN(Cc3ccccn3)C[C@H]2C)C1=O	8.86
CCc1c(C)nn(CCNC(=O)c2csc(C)n2)c1C	-2.78
COc1cc(CNC(=O)COC2CCCC2)ccc1O	-7.2
Cc1c(Cl)cccc1NC(=O)N1CCN(Cc2ccccn2)CC1	-5.55
c1cnn(C2CN(CCCOc3ccc4c(c3)OCO4)C2)c1	-4.73
CN1CC(=O)N(c2ccccc2)CC12CCN(CC1CC1)C2 (stereo unspecified)	4.42
O=C(NCc1ccccc1-n1cccn1)N1CCC(N2CCCC2)C1 (stereo unspecified)	-0.554
NC1CCc2c(ccc(=O)n2Cc2ccncc2)C1 (stereo unspecified)	-4.16
CN1CC[C@]2(CN(CC3CC3)C[C@H]2c2ccccc2)C1=O	3.15
Cc1csc(CN2CC[C@H]3O[C@H](C(=O)Nc4cccnc4)CC[C@H]32)n1	-47.1
Cc1nc(COC[C@@]23CCC[C@@H]2CN(Cc2cnn(C)c2)C3)cs1	-101
O=C(Cn1ccc2c(Cl)cccc21)N1CCCC1	0.583

SMILES	cytotoxicity at 10 µM [%]
COCC1CN(C(=O)Cc2ccc(F)cc2)Cc2ccnn2C1 (stereo unspecified)	-73.9
Cc1nc(N)sc1C(=O)N1CCCC(c2nccn2CCCN(C)C)C1 (stereo unspecified)	-6.82
CN1CCN(Cc2cn3c(n2)CN(C(=O)c2cccn2C)CC3)CC1	2.89
Cc1n[nH]c(C2CN(Cc3csc(C4CCCC4)n3)CCO2)n1 (stereo unspecified)	12.9
O=S1(=O)C[C@@H]2[C@H](C1)N(Cc1ncc[nH]1)CCN2CC1CC1	-7.18
Cc1cccc(C)c1OCC(C)Nc1nc(N)nc2c1CCNC2 (stereo unspecified)	5.75
COc1ccccc1Oc1ncccc1CNC(=O)[C@H](N)CC(C)(C)C	-1.73
CCc1cnccc1C(=O)Nc1ccc(C(N)=O)nc1	5.44
CCN1CC(C(=O)NCc2ccnc(-n3cccn3)c2)CC1=O (stereo unspecified)	-9.3
CN1C[C@@H](O)[C@]2(CCN(C(=O)c3ccccc3)C2)S1(=O)=O	0.148
CCCc1nc(C)c(C(=O)NCCn2nc3ccccn3c2=O)s1	-10.1
CCN1CC(C(=O)NC(C)(C)C(=O)OC)CC1=O (stereo unspecified)	-143
COc1cccc(CN(C)C(=O)Nc2ccc3c(c2)OCCO3)c1	-0.627
Fc1ccc(-c2nc(CNC3CCc4ncnn4C3)co2)cc1 (stereo unspecified)	-4.2
Cc1nnc(N2CCc3cnc(C(C)C)nc3C2)c(C#N)c1C	-143
Cn1cc(CC2CCN(C(=O)NCc3cccc(C#N)c3)C2)cn1 (stereo unspecified)	-12.3
CC1CN(CC2CCCCC2)CCN1c1ccc2nncn2n1 (stereo unspecified)	13.8
CCc1nc(CN2CCCN(CC(=O)Nc3cccnc3)CC2)no1	-17.4
